For experiment [1], the system named is CCRF-CEM. The experiment is described as follows: Antiproliferative activity against human CCRF-CEM cells assessed as cell viability at 50 uM after 24 hrs by CellTiter assay relative to DMSO control. The format is functional. The following applies: read-out: Activity.
For experiment [2], the system named is CCRF-CEM. The experiment is described as follows: Antiproliferative activity against human CCRF-CEM cells assessed as cell viability at 50 uM by CellTiter assay relative to DMSO control. The format is functional, cell-based.
Experiment [3] concerns CCRF-CEM. The experiment is described as follows: Antiproliferative activity against human CCRF-CEM cells assessed as cell viability at 50 uM after 96 hrs by CellTiter assay relative to DMSO control. The format is functional. The settings on record: read-out: Activity.
In experiment [4] the test system is HCT-116. The experiment in a line: Antiproliferative activity against human HCT116 cells assessed as cell viability at 50 uM after 72 hrs by CellTiter assay relative to DMSO control. The format is functional. The settings on record: HCT-116, 72 h, read-out: Activity. Summed up: (§1)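 ATCC-derived cells kept in EMEM with 10% FBS and 1% penicillin/streptomycin at 37 °C under 5% CO2. At 75–80% confluency, 5000 cells/well were seeded, then after 72 h exposed to 50 µM compound in triplicate for 72 h. CellTiter 96 AQueous One reagent was added for 1 h at 37 °C and formazan A490 read, with cell-free medium plus reagent as blank. Results are % of untreated control.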

Experiment [5] deals with CCRF-CEM. The experiment in a line: Antiproliferative activity against human CCRF-CEM cells assessed as cell viability at 50 uM after 48 hrs by CellTiter assay relative to DMSO control. Type of experiment: functional. The settings on record: read-out: Activity.
The test system of experiment [6] is MDA-MB-468. The experiment in a line: Antiproliferative activity against human MDA-MB-468 cells assessed as cell viability at 50 uM after 72 hrs by CellTiter assay relative to DMSO control. The format is functional. The following applies: MDA-MB-468, 72 h, read-out: Activity. Summed up:
as §1

Experiment [7] has as its system CCRF-CEM. The experiment is described as follows: Antiproliferative activity against human CCRF-CEM cells assessed as cell viability at 50 uM after 72 hrs by CellTiter assay relative to DMSO control. Type of experiment: functional. The following applies: read-out: Activity. Summed up: as §1
Experiment [8] has as its system MDA-MB-468. The experiment in a line: Antiproliferative activity against human MDA-MB-468 cells assessed as cell viability at 10 uM after 72 hrs by CellTiter assay. The format is functional, cell-based. Summed up: (§2)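 Doxorubicin was the positive control at 10 µM. ATCC cells were grown in EMEM with 10% FBS and 1% penicillin/streptomycin at 37 °C under 5% CO2, seeded at 5000 cells/well, and treated 72 h after seeding for a 72 h exposure. Viability was read by CellTiter 96 AQueous One reagent (1 h, 37 °C) as A490, minus a cell-free blank, and expressed as % of untreated control.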

Experiment [9] concerns CCRF-CEM. The experiment in a line: Antiproliferative activity against human CCRF-CEM cells assessed as cell viability at 10 uM after 72 hrs by CellTiter assay. The format is functional, cell-based. Summed up:
as §2

For experiment [10], the system named is HCT-116. The experiment in a line: Antiproliferative activity against human HCT116 cells assessed as cell viability at 10 uM after 72 hrs by CellTiter assay. Type of experiment: functional, cell-based. Summed up: as §2

This passage reports viability and Activity results from ChEMBL document CHEMBL3085638, “Synthesis of novel ciprofloxacin analogues and evaluation of their anti-proliferative effect on human cancer cell lines” (2013).

Calls of active or inactive are those of the source. The rule behind the calls is not given here.

For the compound `O=C(O)c1cn(C2CC2)c2cc(N3CCN(C(=O)CN4CCN(C(c5ccc(F)cc5)c5ccc(F)cc5)CC4)CC3)c(F)cc2c1=O`, the viability at 50 µM in the experiment on CCRF-CEM [1] turned out to be 19%; with CCRF-CEM [3], 43%; in the experiment on HCT-116 [4], 35%; in the experiment on CCRF-CEM [5], 27%; with MDA-MB-468 [6], 35%; in the experiment on CCRF-CEM [7], 38%. Moreover, the Activity result in the experiment on CCRF-CEM [2] (TDE = time-dependent effect) is “tde”.
Take `O=C(O)c1cn(C2CC2)c2cc(N3CCN(C(=O)CN4CCN(c5ccc(F)c(F)c5)CC4)CC3)c(F)cc2c1=O`: the viability at 50 µM in the experiment on HCT-116 [4], with MDA-MB-468 [6] and with CCRF-CEM [7] was 35% each time.
For the compound `COc1cccc2c1C(=O)c1c(O)c3c(c(O)c1C2=O)C[C@@](O)(C(=O)CO)C[C@@H]3O[C@H]1C[C@H](N)[C@H](O)[C@H](C)O1`, the result in the experiment on MDA-MB-468 [8], in the experiment on CCRF-CEM [9] and in the experiment with HCT-116 [10] was Active.
Take `O=C(O)c1cn(C2CC2)c2cc(N3CCNCC3)c(F)cc2c1=O`: the result in the experiment on CCRF-CEM [2] was Active.
In the case of `O=C(O)c1cn(C2CC2)c2cc(N3CCN(C(=O)CN4CCN(C(c5ccccc5)c5ccccc5)CC4)CC3)c(F)cc2c1=O`, in the experiment with MDA-MB-468 [6], the viability at 50 µM was at most 35%.
